Bioassay records from PubChem BioAssay.
HIF act – HIF pathway transcriptional activation. 300,000 compounds, 0.32% hits. activation, % at 7.5 µM (by protocol). U2OS HRE-luciferase reporter, luminescence; normalized: DMSO 0%, desferrioxamine 100%. AID 1910;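 active = mean activation of at least 10% of the iron chelator positive control signal, with at least half of replicates also reaching 10%; inconclusive = mean and replicate majority disagree about reaching 10%; inactive = mean and most replicates under 10%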
Neddylation inh – cullin neddylation inhibition; inhibition, % at 25 µM; TR-FRET cullin neddylation, biochemical; 360,000 compounds, 0.58% hits; in the data active = inhibition above about 36%
GAA850 FXN act – frataxin GAA850 promoter activation; 360,000 compounds, 0.56% hits; HEK293 lucGAA850 FXN promoter luciferase reporter, 24 h; percent of 10 µM SAHA response; activation, % at 6 µM; AID 540364;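 active = activation above the average of all compounds screened plus 3 SD, cutoff fixed separately per campaign, cut at about 7.5% in these data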;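 note: 0% = DMSO wells and 100% = 10 µM SAHA wells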
proCasp7 act – counter-screen: procaspase-7 (human) activation. 330,000 compounds, 0.093% hits. recombinant procaspase-7, Ac-DEVD-pNA absorbance 405 nm; D23A/D198A/D206A triple mutant, cannot self-cleave; scale: DMSO 0, 5 µM enzyme 100. P55210. activation, % at 8.5 µM;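 active = percent activation above the screen-wide mean plus 3 SD, cut at about 25% in these data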
Target sequence (P55210 whole entry D23A/D198A/D206A): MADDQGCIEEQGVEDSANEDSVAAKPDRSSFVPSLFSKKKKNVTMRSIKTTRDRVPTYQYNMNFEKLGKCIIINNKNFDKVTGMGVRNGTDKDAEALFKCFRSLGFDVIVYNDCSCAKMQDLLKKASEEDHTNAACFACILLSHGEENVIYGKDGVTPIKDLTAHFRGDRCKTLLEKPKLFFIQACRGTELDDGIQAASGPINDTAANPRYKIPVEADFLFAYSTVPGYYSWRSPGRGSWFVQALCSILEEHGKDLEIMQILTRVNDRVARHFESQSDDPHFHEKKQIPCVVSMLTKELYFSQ
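Replicates: singlicate. Assay system: Procaspase-7 triple mutant (PC-7 D3A). Signal: 405 nm absorbance of p-nitroaniline. Times: 1 h preincubation, 2 h reaction. Buffer or medium: Zinc-free HEPES pH 7.4 with 300 mM NaCl, 0.01% Triton X-100. Also added: DEVD-pNA substrate. Benchmarks: DMSO wells as 0%, DMSO with 5 µM added PC-7 as 100%.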
Calb FLC – affects C. albicans growth with fluconazole; 300,000 compounds, 0.57% hits; growth inhibition, % (test concentration not listed); AID 1979; C. albicans CaCi-2 (fluconazole-resistant clinical isolate) + fluconazole, Alamar Blue growth, 48 h;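 active = growth inhibition above about 58% in most replicates, limit read from the data, passing the limit was not always enough; inconclusive = exactly half the replicates above a set limit; inactive = most replicates below a set limit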;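 note: all wells also contain fluconazole at 8 µg/ml as a sub-toxic cotreatment; 0% = median of DMSO wells and 100% = median of geldanamycin control wells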
procasp3 activ – activators of human procaspase-3; P42574; recombinant procaspase-3 D3A, Ac-DEVD-pNA absorbance 405 nm; activation, % at 8.5 µM; 330,000 compounds, 0.11% hits;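 active = activation above the mean of all tested compounds plus 3 SD, cut at about 21% in these data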;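 note: 0% = DMSO alone and 100% = DMSO wells spiked with extra 5 µM PC-3 D3A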
Target sequence (P42574 whole entry D9A/D28A/D175A): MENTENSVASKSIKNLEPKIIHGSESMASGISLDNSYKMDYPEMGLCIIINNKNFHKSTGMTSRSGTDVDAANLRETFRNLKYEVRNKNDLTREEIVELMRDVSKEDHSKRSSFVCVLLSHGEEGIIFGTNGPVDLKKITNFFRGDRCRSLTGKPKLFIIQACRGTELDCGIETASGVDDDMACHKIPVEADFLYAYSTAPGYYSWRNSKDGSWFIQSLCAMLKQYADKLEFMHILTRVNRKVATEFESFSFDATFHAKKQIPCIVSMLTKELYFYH
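Assay system: Procaspase-3 D3A mutant, all three cleavage aspartates alanine. Buffer or medium: Zinc-free HEPES saline buffer with Triton X-100. Times: 1 h compound preincubation, 2 h substrate hydrolysis at 25 °C. Measured by: 405 nm absorbance of p-nitroaniline, reads at 0 and 120 min. Read-out basis: percent activation relative to control range. Replicates: singlicate.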
Neddyl conf – confirmation of human cullin neddylation inhibitors. shares compounds with Neddylation inh. 1,800 compounds, 13% hits. TR-FRET cullin neddylation biochemical assay. calls only at 25 µM. AID 652217; in the data active = inhibition above about 40%;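 note: neddylation substrate is the cullin 1 ring ligase complex with SKP2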
Active calls of the source: *; i = inactive; ? = inconclusive; . = no result shown; + = active, no number. Compounds with a hit are over-represented: about 1.9% of the library has one in this group of screens.

SMILES | HIF act | Neddylation inh | GAA850 FXN act | proCasp7 act | Calb FLC | procasp3 activ | Neddyl conf
Cc1ccccc1P(=O)(c1ccccc1)c1ccccc1C | . | -4 | 0 | . | . | . | .
COc1ccc2oc(=O)c(-c3nc4ccccc4o3)cc2c1 | 4 | 49* | 6 | 5 | -28 | 8 | +
CCc1nnc(NC(=O)CSc2nnc(-c3ccccc3O)n2-c2ccc(C)cc2C)s1 | 2 | 41* | -4 | 4 | -3 | 1 | i
CC(=O)Nc1cc(-c2ccc(C(=O)NC3CC3)cc2)cn2c(-c3cccc(C(F)(F)F)c3)cnc12 | . | 25 | 1 | . | . | . | .
CN(CC1CCCO1)S(=O)(=O)c1ccc(C(=O)Nc2ccc(S(N)(=O)=O)cc2)cc1 (stereo not drawn) | -1 | -5 | 2 | 6 | -2 | 5 | .
COc1cccc(/C=N/NC(=O)c2nc(-c3ccccc3)cc(-c3ccccc3)n2)c1O | 11* | -3 | -2 | 10 | 114* | -6 | .
C1CCC2(CC1)C1=C(CCCC1)Nc1nnnn12 | 126* | 3 | -1 | 7 | 19 | 1 | .
Cc1[nH]c2ccccc2c1/C=N/NC(=O)c1cccc(S(=O)(=O)Nc2ccccc2Cl)c1 | 0 | 44* | 2 | -14 | 11 | -6 | i
COc1ccc(-c2cc(C(=O)NC3CCCC3)c3ccccc3n2)cc1OC | 0 | 40* | 3 | -10 | 5 | 6 | i
OC(CNCCc1ccc(C(F)(F)F)cc1)COc1ccc2ccccc2c1 (stereo not drawn) | -1 | 6 | 2 | 1 | 105* | 4 | .
COc1ccc(C(=O)N2CCN(c3ccc(N4CCOCC4)nn3)CC2)cc1OC | 0 | . | 1 | 6 | 2 | -4 | .
COc1ccc(Cl)cc1NC(=O)Cn1nnc(C(=O)NCc2ccc3c(c2)OCO3)c1N | -1 | 69* | 1 | 3 | -7 | 2 | i
COC(=O)c1[nH]c2ccccc2c1NC(=O)CN1CCN(C/C=C/c2ccccc2)CC1 | . | 23 | -3 | 0 | 15 | 2 | .
O=C(CSc1nnc2ccc(-c3ccccc3)nn12)NCC1CCCO1 (stereo not drawn) | -1 | 42* | -1 | 4 | 2 | 4 | +
CN1CCc2c(sc3nc(SCC(N)=O)n(-c4ccc(Cl)cc4)c(=O)c23)C1 | 0 | 7 | 1 | -12 | 101* | -8 | .
Cc1ccc(NC(=O)c2noc(C(C)C)c2[N+](=O)[O-])cc1 | 0 | -14 | 0 | -6 | 92* | 2 | .
CC[C@@]1(C(=O)OC)N[C@H](CN(C)C(C)=O)[C@@H]2C(=O)N(Cc3ccccc3)C(=O)[C@@H]21 | . | -12 | 1 | 2 | . | 3 | .
COC(=O)c1cc(NC(=O)c2c(-c3ccccc3)noc2C)ccc1N1CCOCC1 | 0 | 38* | 3 | -2 | 9 | 5 | i
CC(Sc1nnc(COc2ccc([N+](=O)[O-])cc2)n1-c1ccccc1)C(=O)O (stereo not drawn) | 0 | -28 | 1 | -2 | -13 | 0 | .
CC1CCCN(CC(=O)Nc2ccc(S(=O)(=O)N3C(C)CCCC3C)cc2)C1 (stereo not drawn) | . | -4 | 2 | . | . | . | .
COc1cnc(-c2ccccn2)nc1NC(C)C | 178* | 15 | -1 | 3 | 113* | -8 | .
CCCn1c(SCC(=O)N2CCc3ccccc3C2)nc2c1c(=O)n(C)c(=O)n2C | 735* | -3 | -1 | 0 | 13 | 0 | .
COC(=O)c1nn(-c2cccc(C(F)(F)F)c2)ccc1=O | 2 | 2 | 0 | 9 | 4 | -5 | .
OC1CCN(c2c3c(nc4cc(-c5ccc(Cl)cc5)nn24)CCC3)CC1 | 0 | 40* | 5 | -5 | 9 | -2 | i
O=C1OC(C(Cl)(Cl)Cl)Nc2ccccc21 (stereo not drawn) | . | 38* | . | . | . | . | i
SMILES | HIF act | Neddylation inh | GAA850 FXN act | proCasp7 act | Calb FLC | procasp3 activ | Neddyl conf
O=C(NCc1cccc(C(F)(F)F)c1)c1cc(Cl)cc(Cl)c1 | -4 | -6 | 1 | 36* | -2 | 1 | .
O=C1c2ccccc2C(=O)N1c1ncc(Cc2ccc(Cl)cc2)s1 | . | 2 | 2 | 5 | . | -2 | .
Cc1ccc(-c2cc(-c3ccco3)c(C#N)c(=O)[nH]2)cc1 | 0 | 96* | 0 | -1 | 2 | -9 | i
C=C1CC2C(=O)N(Cc3cc(OC)ccc3OC)C(C(=O)OCC)(C(=O)OCC)C1N2C(=O)OC(C)(C)C (stereo not drawn) | 1 | -11 | -1 | 2 | 6 | -7 | .
C=CCn1c(N2CCCCCC2)nc2c1c(=O)[nH]c(=O)n2C | 30* | -11 | 1 | 0 | 11 | -7 | .
O=C(N/N=C/c1cc(Cl)ccc1O)c1cccnc1 | 3 | -10 | -6 | -15 | 20 | -12 | .
COc1ccc(-c2cn3cccnc3n2)cc1NC(=O)c1cccs1 | -1 | 55* | 2 | 3 | 29 | 2 | +
CN(C)c1ccc(/C=N/NC(=O)C2CC2c2ccccc2)cc1 (stereo not drawn) | -2 | 54* | 0 | -2 | -51 | 5 | +
O=C1CC2C(CCC23OCCO3)c2ccc3ccccc3c21 (stereo not drawn) | . | -33 | 6 | . | . | . | .
CCOC(=O)c1c(-c2cccs2)csc1NC(=O)CC(C)C | -15 | -4 | -1 | 7 | 12 | -6 | .
CCC(C)CN1C(=O)CN(S(C)(=O)=O)CC1(C)C(=O)NCc1ccccc1 (stereo not drawn) | . | 7 | . | . | . | . | .
O=C(CSc1nnc2ccc(-c3ccc(Br)cc3)nn12)NCC1CCCO1 (stereo not drawn) | 0 | 38 | 0 | 7 | 1 | 1 | .
Cc1ccc(Cn2c(=N)c(C(=O)NCCN3CCOCC3)cc3c(=O)n4ccccc4nc32)cc1 | 0 | 62* | 0 | -16 | 0 | -12 | +
Cc1cc(=O)oc2cc(OCC(=O)N3CCCC3)ccc12 | . | 48* | 2 | 9 | . | -1 | i
O=c1ccc(/C=C/c2ccccc2)nn1Cc1ccc(F)cc1 | -1 | 45* | 4 | -1 | -4 | 0 | i
C/C(=N\NC(=O)c1cc(C2CC2)nc2ccccc12)c1ccc(O)cc1O | 4 | 15 | -4 | -12 | 101* | -10 | .
O=c1sc(N2CCN(c3ccc(F)cc3)CC2)nc2ccsc12 | 2 | i | 5 | -4 | 2 | -4 | .
COc1ccc2nc3c(nc2c1)CCCC3 | -17 | 46* | 1 | -13 | 8 | -8 | +
Cn1c(=O)c2cc(NC(=O)CCc3cccnc3)ccc2n1Cc1ccc(F)cc1 | . | . | -1 | . | . | . | .
Nc1ncnc2c1ncn2[C@@H]1O[C@H](C(=O)N2CCN(Cc3ccccn3)CC2)[C@@H](O)[C@H]1O | . | 2 | . | . | . | . | .
